Screening data from PubChem.
This is a sample that favours compounds with a hit; in the whole collection about 2.7% have one here.
PP1 counter = blocks human PP1-alpha phosphatase, a PP5 counter-screen. P62136. purified PP1alpha, OMFP fluorescence. inhibition, % at 6.7 µM. 320,000 tested, 0.9% active. AID 2235;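 active = inhibition above the mean inhibition of all tested compounds plus 3 SD, computed separately for each screening campaign, cut at about 15% in these data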
TPT1 inhibitor = C. albicans TPT1 enzyme inhibition; recombinant caTPT1, FP RNA substrate dephosphorylation; inhibition, % at 5 µM; 300,000 tested, 0.81% active; AID 1962;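 active = inhibition above the mean of all tested compounds plus 3 SD, set per screening campaign, cut at about 24% in these data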;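 also: plate controls were DMSO alone for no effect and ferristatin control at 100 nM for full effect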
Rpn11 block = inhibitors of human proteasome Rpn11; inhibition, % at 20 µM; human 26S proteasome, Ub4-pepOG fluorescence polarization; 20S core pre-blocked with epoxomicin; AID 588493; O00487; 360,000 tested, 0.59% active;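 active = inhibition at 20 µM, scaled to each plate's controls, above about 33%, limit read from the data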
NadD block = blocks S. aureus nicotinate mononucleotide adenylyltransferase | purified NadD enzyme, colorimetric absorbance read-out | inhibition, % at 20 µM | 360,000 tested, 0.78% active; in the data active = inhibition above about 26%
HNF4A DNA FP = change in binding of human HNF4 alpha to DNA. AID 1224865. 360,000 tested, 0.3% active. HNF4a-FITC DNA binding, fluorescence polarization, 1 h. activity change, % at 10 µM. P41235; in the data active = activity change above about 30%, passing the limit was not always enough
CSN deneddyl inh = CSN deneddylation inhibition. Q92905. Purified CSN, SCF-Nedd8-OG deneddylation, fluorescence polarization. inhibition, % at 12.5 µM. 360,000 tested, 0.38% active;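 active = pattern-corrected inhibition above about 35%, with an unprinted fluorescence ratio check between 0.5 and 1.5, limit read from the data, passing the limit was not always enough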;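 also: 0% = enzyme with substrate and 100% = substrate without enzyme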
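Detection – fluorescence polarization · System – HEK293T-derived human Csn5 enzyme · Controls – substrate-only high control, full reaction low control · Timing – 90 min, room temperature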
PP1 inh confirm = confirmation of human PP1 phosphatase inhibitors; 1,900 tested, 52% active; AID 2358; inhibition, % at 6.7 µM; shares compounds with PP1 counter; purified PP1alpha, OMFP substrate fluorescence;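 active = mean PP1 inhibition above a set limit taken from the earlier primary screen, cut at about 15% in these data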
PP5 inh counter = PP5 phosphatase inhibition, counter-screen for PP1 inhibitors; 1,900 tested, 4% active; AID 2360; shares compounds with PP1 counter; purified PP5c, OMFP fluorescence; inhibition, % at 6.7 µM;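 active = mean PP5 inhibition over triplicate wells above about 9.5% taken from the earlier PP1 screen, limit read from the data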
Target sequence (P53041 whole entry, looked up): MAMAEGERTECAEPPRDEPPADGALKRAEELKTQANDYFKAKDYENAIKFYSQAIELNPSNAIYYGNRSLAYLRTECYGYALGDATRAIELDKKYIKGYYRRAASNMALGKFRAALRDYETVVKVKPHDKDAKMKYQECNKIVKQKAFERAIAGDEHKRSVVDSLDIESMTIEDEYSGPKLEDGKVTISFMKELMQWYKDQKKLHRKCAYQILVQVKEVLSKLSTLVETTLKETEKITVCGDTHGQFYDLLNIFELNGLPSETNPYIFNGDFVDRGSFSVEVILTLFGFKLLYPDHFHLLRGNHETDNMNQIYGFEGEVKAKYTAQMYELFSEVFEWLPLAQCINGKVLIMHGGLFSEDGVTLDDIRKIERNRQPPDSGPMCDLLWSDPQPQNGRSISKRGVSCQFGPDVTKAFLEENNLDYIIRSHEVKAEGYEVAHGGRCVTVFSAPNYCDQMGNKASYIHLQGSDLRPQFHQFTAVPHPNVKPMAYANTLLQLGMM
* marks the source's active call; other numbers are inactive results; x = no result given.

SMILES	PP1 counter	TPT1 inhibitor	Rpn11 block	NadD block	HNF4A DNA FP	CSN deneddyl inh	PP1 inh confirm	PP5 inh counter
COc1ccc(CN2C(=O)c3cccnc3C2Nc2cc(Cl)c(OC)cc2OC)cc1 (centres undefined)	9	15	-7	3	2	-3	x	x
CCOC(=O)N1CCN(S(=O)(=O)c2ccc(C(=O)NNc3nc4cc(C)cc(C)c4s3)cc2)CC1	19*	0	15	39*	-2	1	26*	1
COc1ccc(N=Nc2[nH]c3ccc(C)cc3c2O)cc1	0	0	3	16	-1	2	x	x
Cc1ccc(NC(=O)NC(=O)CN2CCCC2c2ccc3c(c2)OCCO3)cc1C (centres undefined)	-1	x	7	-4	-2	6	x	x
O=C(O)c1cc(-c2ccc(Cl)c(Cl)c2)n(-c2ccc(F)cc2)n1	53*	1	1	6	1	3	49*	-5
COc1ccc2[nH]c3c(c2c1)CCN1C(=O)C(CC(=O)NC(C)(C)C)C[C@H](C(=O)N2CCCCC2)[C@@]31C (some centres undefined)	x	x	6	5	4	-2	x	x
O=C(CN1C(=O)COc2ccc(Cl)cc21)N1CCc2ccccc21	18*	1	-1	13	4	0	11	-4
Cc1ccc(N=Nc2ccc(O)c(P(=O)(c3ccccc3)c3ccccc3)c2)cc1	18*	-3	2	34*	-5	-3	16*	-3
COc1cc(NC(=O)C2=COCCO2)c(OC)cc1Cl	0	-1	-3	-4	-2	4	x	x
O=c1c2ccccc2nc(SCc2ccc([N+](=O)[O-])cc2)n1-c1ccccc1	5	-1	11	7	2	1	x	x
O=C(CN1CCN(c2ccccn2)CC1)Nc1ccccc1	2	5	-4	5	-5	3	x	x
Cc1ccc(NC(=O)CN2C(=O)NC3(CCCCC3C)C2=O)cc1S(=O)(=O)N1CCOCC1 (centres undefined)	x	x	-1	6	-1	1	x	x
O=C(O)C(Cc1ccccc1)N1C(=O)/C(=C/c2cccc3ccccc23)SC1=S (centres undefined)	20*	-2	x	x	x	x	32*	1
Cc1cc(/C=N/n2cnnc2)c(C)n1-c1ccc(OCc2ccc(Cl)cc2)cc1	28*	-2	3	5	3	0	26*	0
Nc1ccn(C2CSC(CO)O2)c(=O)n1 (centres undefined)	x	x	x	7	x	1	x	x
Cc1ccc2[nH]c(=O)c(-c3nc4cc(C)ccn4c3NCc3ccco3)cc2c1	18*	4	-2	1	2	0	21*	3
Cc1ccc(S(=O)(=O)N2CCN(C(=O)CCC(=O)Nc3ccc(Br)c(C)c3)CC2)cc1	x	x	-2	-13	-3	-2	x	x
O=C(COc1ccc(Cl)cc1)N(Cc1ccccc1)c1ccccn1	1	4	-2	-4	-2	-4	x	x
CCn1c(=O)c(C(=O)Nc2ncccc2O)c(O)c2ccccc21	14	1	-2	-1	0	-1	x	x
Cc1cc(C)cc(-c2nnc(SCC(=O)NCC3CCCO3)o2)c1 (centres undefined)	x	x	-2	-5	0	-2	x	x
CN(C)/C=C/c1onc(-c2c(Cl)cccc2Cl)c1C#N	35*	5	25	2	20	9	1	1
C#CCOCCOCCOCCNc1nc(N2CCN(C(=O)CCCCCCCCCCNC(=O)Cn3cc(CCCCCN)nn3)CC2)nc(N2CCN(C(=O)CCCCCCCCCCNC(=O)[C@H]([C@@H](C)CC)n3cc(CCCCN=C(N)N)nn3)CC2)n1	70*	-3	41*	43*	117	100*	55*	1
Cc1n[nH]c(=O)c2c(NC(=O)CSc3ccccc3Cl)oc(C)c12	-1	-2	0	-4	2	2	x	x
O=C(O)CC/C(=C\c1ccc(Cl)c([N+](=O)[O-])c1)c1nc2ccccc2s1	2	-3	13	5	-3	-4	x	x
Cc1cc(/C=N/n2cnnc2)c(C)n1-c1ccc(OCc2ccccc2F)cc1	9	5	0	2	6	0	x	x
SMILES	PP1 counter	TPT1 inhibitor	Rpn11 block	NadD block	HNF4A DNA FP	CSN deneddyl inh	PP1 inh confirm	PP5 inh counter
O=c1cc2oc3cc(O)c(O)cc3c(-c3ccccc3[N+](=O)[O-])c-2cc1O	26*	0	2	0	-24	36	14	2
COc1ccc(/C=C2\SC(=O)N(CC(=O)NNC(=O)c3ccccc3O)C2=O)cc1	18*	-3	-1	23	0	-1	23*	-5
N#C/C(=C/c1ccc(Sc2nc3ccccc3[nH]2)o1)c1ccccc1F	37*	-1	-10	1	1	-2	3	0
CCc1cc(=O)n2[nH]c(-c3ccccc3)c(-c3ccccc3)c2n1	22*	0	1	2	3	0	21*	-1
COc1ccc(C(C[N+](=O)[O-])c2c(C)cc3ccccn23)cc1 (centres undefined)	14	3	9	4	3	0	x	x
Cc1ccc(Nc2c(-c3ccccn3)nc3cc(C)ccn23)cc1	40*	0	29	6	6	1	42*	3
COc1cccc(-n2c(SCC(=O)Nc3ccc4c(c3)CCC4)nc3ccccc3c2=O)c1	19*	0	11	17	-1	-2	4	1
NC(N)=N/N=C/c1ccc(OCc2ccccc2)c(OCc2ccccc2)c1	35*	-1	16	17	4	6	35*	3
O=c1cc(-c2ccccc2Cl)oc2c(NS(=O)(=O)c3ccccc3OC(F)(F)F)ccc(O)c12	24*	-1	x	x	x	x	7	0
CCN(CC)CCCCCC(=O)Nc1ccccc1C(=O)Nc1ccccc1	-1	-1	-3	-1	-3	-3	x	x
O=C(CNc1cccc([N+](=O)[O-])c1)N1CCN(S(=O)(=O)c2ccc(Cl)cc2)CC1	x	x	1	12	6	-9	x	x
O=c1cc(-c2ccccc2Cl)oc2cccc(O)c12	3	-4	-3	-3	2	-6	x	x
O=C(CCN1C(=O)/C(=C/c2ccccc2Cl)SC1=S)NC1C=CS(=O)(=O)C1 (centres undefined)	24*	-2	0	37*	4	-3	24*	-1
